Results from EPA's CvTdb concentration-time database.

How the values were obtained:
rat [1] = experiment: concentration in expired air after dosing; conditions: dosed: 1,1,2-trichloroethane, 501 ppm, inhalation, duration: 6 hr
rat [2] = experiment: concentration in expired air after dosing; conditions: dosed: 1,1,2-trichloroethane, 501 ppm, inhalation, duration: 6 hr; remark: listed apart in the source
human [3] = experiment: amount in urine after dosing (umol); conditions: dosed: tert-amyl methyl ether
In short: (§1)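 Data points giving concentration or amount against time came from published in vivo toxicokinetic studies and from two structured collections. PubMed searching, classifier screening and manual review located the studies. Most points were digitised from plot screenshots using WebPlotDigitizer, the rest were copied from tables, and all keep their reported units.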

rat [4] = experiment: amount in urine after dosing (umol); conditions: dosed: tert-amyl methyl ether, 38.4 ppm, inhalation, duration: 4 hr, F344 (Harlan Winkelmann)
human [5] = experiment: concentration in blood after dosing; conditions: dosed: tert-amyl methyl ether
In short: as §1

human [6] = experiment: concentration in blood after dosing; negative times count back from the end of exposure; conditions: inhalation, male
In short: as §1

ClCC(Cl)Cl [1,1,2-trichloroethane]
concentration in expired air [ng/mL]
Conditions | rat [1] | rat [2]
0.1604 h | – | 149
0.3009 h | – | 215
0.4836 h | 248 | 275
0.7365 h | 321 | 258
0.9895 h | 250 | 331
1.495 h | 233 | 272
2.493 h | 201 | –
2.507 h | – | 253
3.491 h | 225 | –
3.505 h | – | 180
3.996 h | 197 | 164
4.488 h | 185 | –
4.502 h | – | 139
4.98 h | 134 | 152
6.498 h | 67.1 | 75.2
6.989 h | 42.2 | 51.8
7.481 h | 36.1 | –
7.495 h | – | 24.6
7.987 h | 21.3 | 14.7
8.985 h | 11.1 | 6.7
9.996 h | 3.53 | 5.67
10.98 h | 2.46 | 3.53
13 min | 204 | –
223 s | 110 | –

CCC(C)(C)O [tert-amyl alcohol]
oral
Conditions | amount in urine | concentration in blood [nM]
human [3], 0 h, 5 mg | 0.00166 | –
human [3], 0 h, 15 mg | 0.00586 | –
human [3], 6.182 h, 15 mg | 0.181 | –
human [3], 6.2 h, 5 mg | 0.176 | –
human [3], 11.93 h, 15 mg | 0.0638 | –
human [3], 11.99 h, 5 mg | 0.0598 | –
human [3], 17.98 h, 15 mg | 0.0106 | –
human [3], 18.09 h, 5 mg | 0.0183 | –
human [5], 0.9886 h, 15 mg | – | 972
human [5], 1.015 h, 5 mg | – | 445
human [5], 2.032 h, 15 mg | – | 777
human [5], 2.058 h, 5 mg | – | 340
human [5], 3.046 h, 5 mg | – | 276
human [5], 3.982 h, 15 mg | – | 540
human [5], 4.006 h, 5 mg | – | 220
human [5], 6.037 h, 5 mg | – | 155
human [5], 6.041 h, 15 mg | – | 355
human [5], 8.046 h, 15 mg | – | 254
human [5], 8.067 h, 5 mg | – | 111
human [5], 9.995 h, 15 mg | – | 177
human [5], 10.02 h, 5 mg | – | 86.5
human [5], 12.03 h, 15 mg | – | 101
human [5], 12.05 h, 5 mg | – | 67.4

duration: 4 hr
Conditions | amount in urine | concentration in blood [nM]
human [3], 0.144 h, 38.4 ppm, inhalation | 1.36 | –
human [3], 5.941 h, 3.8 ppm, inhalation | 0.345 | –
human [3], 6.198 h, 38.4 ppm, inhalation | 2.11 | –
human [3], 12.1 h, 3.8 ppm, inhalation | 0.143 | –
human [3], 12.11 h, 38.4 ppm, inhalation | 1.74 | –
human [3], 17.91 h, 3.8 ppm, inhalation | 0.0476 | –
human [3], 18.16 h, 38.4 ppm, inhalation | 0.992 | –
human [3], 24.21 h, 38.4 ppm, inhalation | 0.62 | –
human [3], 30.05 h, 38.4 ppm, inhalation | 0.248 | –
human [3], 36.11 h, 38.4 ppm, inhalation | 0.372 | –
human [3], 248 s, 3.8 ppm, inhalation | 0.119 | –
human [5], 2.005 h, 3.8 ppm, inhalation | – | 816
human [5], 2.034 h, 38.4 ppm, inhalation | – | 7740
human [5], 3.957 h, 38.4 ppm, inhalation | – | 6550
human [5], 3.966 h, 3.8 ppm, inhalation | – | 480
human [5], 6.018 h, 38.4 ppm, inhalation | – | 5900
human [5], 7.942 h, 38.4 ppm, inhalation | – | 4140
human [5], 9.948 h, 38.4 ppm, inhalation | – | 3160
human [5], 11.98 h, 38.4 ppm, inhalation | – | 2850
human [5], 23.91 h, 38.4 ppm, inhalation | – | 835
human [5], 78 s, 3.8 ppm, inhalation | – | 960
human [5], 99 s, 38.4 ppm, inhalation | – | 9530
human [6], 0.6509 h, dosed: tert-amyl methyl ether, 50 ppm | – | 17000
human [6], 0.7385 h, dosed: tert-amyl methyl ether, 15 ppm | – | 4840
human [6], 1.158 h, dosed: tert-amyl methyl ether, 50 ppm | – | 16000
human [6], 1.169 h, dosed: tert-amyl methyl ether, 15 ppm | – | 4710
human [6], 2.413 h, dosed: tert-amyl methyl ether, 50 ppm | – | 13400
human [6], 2.567 h, dosed: tert-amyl methyl ether, 15 ppm | – | 4380
human [6], 6.871 h, dosed: tert-amyl methyl ether, 50 ppm | – | 7280
human [6], 7.192 h, dosed: tert-amyl methyl ether, 15 ppm | – | 2200
human [6], 19.71 h, dosed: tert-amyl methyl ether, 50 ppm | – | 1840
human [6], 19.75 h, dosed: tert-amyl methyl ether, 15 ppm | – | 597
human [6], 141 s, dosed: tert-amyl methyl ether, 15 ppm | – | 5450

rat [4]
Conditions | amount in urine
5.91 h | 0.0178
11.97 h | 0.0273
17.83 h | 0.0115
23.9 h | 0.0462

concentration in blood [nM], human [6], dosed: tert-amyl methyl ether, duration: 4 hr, during exposure
Conditions | -4 h | -3.999 h | -3.146 h | -3.049 h | -1.944 h | -1.922 h | -1.113 h | -1.062 h
15 ppm | 6 | – | – | 1700 | – | 3520 | – | 4030
50 ppm | – | 10 | 6060 | – | 5580 | – | 11900 | –

ClC=C(Cl)Cl [trichloroethene]
human [6], dosed: trichloroethene, 100 ppmv, duration: 240 min
Conditions | concentration in blood [ng/mL]
0.2522 h | 634
0.3977 h | 426
0.9604 h | 198
1.911 h | 112
4.055 h | 4.16

human [6], dosed: trichloroethene, 100 ppmv, duration: 240 min, during exposure
Conditions | concentration in blood [ng/mL]
-226 s | 1170
-175 s | 1170
-3.513 h | 588
-3.022 h | 851
-2.029 h | 1100
-1.031 h | 1040
